Test results as given in ChEMBL document CHEMBL4270594, “Design, synthesis and pharmacological evaluation of new 3-(1H-benzimidazol-2-yl)quinolin-2(1H)-one derivatives as potential antitumor agents” (Eur J Med Chem, 2018).
Activity calls are given as the source filed them. The rule behind the calls is not given here.

How the values were obtained:
HepG2 [1] = assay: Cytotoxicity against human HepG2 cells after 48 hrs by MTT assay; type: functional, cell-based; conditions: HepG2, 48 h
Procedure, shortened: (§1)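 MTT cytotoxicity assay run against HepG2 and BEL-7404 liver cancer, SK-OV-3 ovarian, NCI-H460 large-cell lung cancer and HL-7702 normal liver cells. 5-fluorouracil and cisplatin served as positive controls. IC50 is given as mean ± SD of three repeat experiments.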

L02 = assay: Cytotoxicity against human HL-7702 cells after 48 hrs by MTT assay; type: cell-based; conditions: L02, 48 h; procedure, shortened: as §1
HepG2 [2] = assay: Upregulation of p53 protein expression in human HepG2 cells at 10 uM after 12 hrs by Western blot analysis; type: functional, cell-based
SK-OV-3 = assay: Cytotoxicity against human SKOV3 cells after 48 hrs by MTT assay; type: functional, cell-based; conditions: SK-OV-3, 48 h; procedure, shortened: as §1
NCI-H460 = assay: Cytotoxicity against human NCI-H460 cells after 48 hrs by MTT assay; type: functional, cell-based; conditions: NCI-H460, 48 h; procedure, shortened: as §1
BEL-7404 tumor cell line [3] = assay: Cytotoxicity against human Bel7404 cells after 48 hrs by MTT assay; type: functional, cell-based; conditions: BEL-7404, 48 h; procedure, shortened: as §1
BEL-7404 tumor cell line [4] = assay: Antitumor activity against human Bel7404 cells xenografted in Balb/c nude mouse assessed as tumor growth inhibition at 25 mg/kg/2 days, ip for 20 days measured on day 21 post last dose relative to control; type: functional; conditions: BEL-7404, ip, read-out: TGI
BEL-7404 tumor cell line [5] = assay: Antitumor activity against human Bel7404 cells xenografted in Balb/c nude mouse assessed as relative tumor volume increment rate at 25 mg/kg/2 days, ip for 20 days measured on day 21 post last dose relative to control; type: functional

In the case of `O=c1[nH]c2ccccc2cc1-c1nc2ccccc2[nH]1`, the IC50 (HepG2 [1]) is reported as 29.6 µM, the IC50 (L02) is reported as > 100 µM and the Activity (HepG2 [2]) is reported as “inactive”. For the same compound, the IC50 (SK-OV-3) was 13.8 µM, the IC50 (NCI-H460) was > 100 µM and the IC50 (BEL-7404 tumor cell line [3]) was > 100 µM.

With `O=c1[nH]c2ccccc2cc1-c1nc2cc(F)ccc2[nH]1` the IC50 (HepG2 [1]) was 15.2 µM, the IC50 (L02) was > 100 µM and the IC50 (SK-OV-3) was 18.3 µM. The IC50 (NCI-H460) was 24.2 µM and the IC50 (BEL-7404 tumor cell line [3]) was 27.4 µM.

In the case of `Cc1cc2nc(-c3cc4ccccc4[nH]c3=O)[nH]c2cc1C`, the IC50 (HepG2 [1]) is reported as > 100 µM, the IC50 (L02) is reported as > 100 µM and the IC50 (SK-OV-3) is reported as > 100 µM. The IC50 (NCI-H460) was > 100 µM and the IC50 (BEL-7404 tumor cell line [3]) was > 100 µM.

In the case of `COc1ccc2[nH]c(=O)c(-c3nc4cc([N+](=O)[O-])ccc4[nH]3)cc2c1`, the IC50 (HepG2 [1]) is reported as > 100 µM, the IC50 (L02) is reported as > 100 µM and the IC50 (SK-OV-3) is reported as > 100 µM. For the same compound, the IC50 (NCI-H460) was > 100 µM and the IC50 (BEL-7404 tumor cell line [3]) was > 100 µM.

For `Cc1cc2nc(-c3cc4cc5c(cc4[nH]c3=O)OCO5)[nH]c2cc1C`, the IC50 (HepG2 [1]) was 18.7 µM, the IC50 (L02) was > 100 µM and the IC50 (SK-OV-3) was 10.6 µM. The IC50 (NCI-H460) was 23.8 µM and the IC50 (BEL-7404 tumor cell line [3]) was 15.7 µM.

`COc1ccc2[nH]c(=O)c(-c3nc4cc(Br)ccc4[nH]3)cc2c1` was tested, and the IC50 (HepG2 [1]) was > 100 µM, the IC50 (L02) was > 100 µM and the IC50 (SK-OV-3) was > 100 µM. For the same compound, the IC50 (NCI-H460) was > 100 µM and the IC50 (BEL-7404 tumor cell line [3]) was > 100 µM.

With `O=c1[nH]c2ccccc2cc1-c1nc2cc(Br)ccc2[nH]1` the IC50 (HepG2 [1]) was 10.8 µM, the IC50 (L02) was > 100 µM and the IC50 (SK-OV-3) was 11.4 µM. The IC50 (NCI-H460) was 16.8 µM and the IC50 (BEL-7404 tumor cell line [3]) was 14.5 µM.

With `COc1ccc2[nH]c(=O)c(-c3nc4cc(Cl)ccc4[nH]3)cc2c1` the IC50 (HepG2 [1]) was > 100 µM, the IC50 (L02) was > 100 µM and the IC50 (SK-OV-3) was > 100 µM. The IC50 (NCI-H460) was > 100 µM and the IC50 (BEL-7404 tumor cell line [3]) was > 100 µM.

`COc1ccc2[nH]c(=O)c(-c3nc4ccccc4[nH]3)cc2c1` was tested, and the IC50 (HepG2 [1]) was > 100 µM, the IC50 (L02) was > 100 µM and the IC50 (SK-OV-3) was > 100 µM. For the same compound, the IC50 (NCI-H460) was > 100 µM and the IC50 (BEL-7404 tumor cell line [3]) was > 100 µM.

With `O=c1[nH]c2cc3c(cc2cc1-c1nc2cc([N+](=O)[O-])ccc2[nH]1)OCO3` the IC50 (HepG2 [1]) was > 100 µM, the IC50 (L02) was > 100 µM and the IC50 (SK-OV-3) was > 100 µM. The IC50 (NCI-H460) was > 100 µM and the IC50 (BEL-7404 tumor cell line [3]) was > 100 µM.

`Cc1ccc2[nH]c(=O)c(-c3nc4cc(Br)ccc4[nH]3)cc2c1` was tested, and the IC50 (HepG2 [1]) was > 100 µM, the IC50 (L02) was > 100 µM and the IC50 (SK-OV-3) was > 100 µM. For the same compound, the IC50 (NCI-H460) was > 100 µM and the IC50 (BEL-7404 tumor cell line [3]) was > 100 µM.

In the case of `O=c1[nH]c2cc3c(cc2cc1-c1nc2cc(F)ccc2[nH]1)OCO3`, the IC50 (HepG2 [1]) is reported as 12.4 µM, the IC50 (L02) is reported as > 100 µM and the IC50 (SK-OV-3) is reported as > 100 µM. For the same compound, the IC50 (NCI-H460) was > 100 µM and the IC50 (BEL-7404 tumor cell line [3]) was 10.3 µM.

In the case of `Cc1ccc2[nH]c(=O)c(-c3nc4ccccc4[nH]3)cc2c1`, the IC50 (HepG2 [1]) is reported as > 100 µM, the IC50 (L02) is reported as > 100 µM and the IC50 (SK-OV-3) is reported as > 100 µM. The IC50 (NCI-H460) was > 100 µM and the IC50 (BEL-7404 tumor cell line [3]) was > 100 µM.

For `Cc1ccc2[nH]c(=O)c(-c3nc4cc(Cl)ccc4[nH]3)cc2c1`, the IC50 (HepG2 [1]) was 26.6 µM, the IC50 (L02) was > 100 µM and the IC50 (SK-OV-3) was 33 µM. It also gave an IC50 (NCI-H460) of 36.5 µM and an IC50 (BEL-7404 tumor cell line [3]) of 39 µM.

In the case of `O=c1[nH]c2cc3c(cc2cc1-c1nc2ccccc2[nH]1)OCO3`, the IC50 (HepG2 [1]) is reported as 25.6 µM, the IC50 (L02) is reported as > 100 µM and the IC50 (SK-OV-3) is reported as 32.2 µM. For the same compound, the IC50 (NCI-H460) was > 100 µM and the IC50 (BEL-7404 tumor cell line [3]) was > 100 µM.

In the case of `O=c1[nH]c2ccccc2cc1-c1nc2cc([N+](=O)[O-])ccc2[nH]1`, the IC50 (HepG2 [1]) is reported as > 100 µM, the IC50 (L02) is reported as > 100 µM and the IC50 (SK-OV-3) is reported as > 100 µM. For the same compound, the IC50 (NCI-H460) was > 100 µM and the IC50 (BEL-7404 tumor cell line [3]) was > 100 µM.

With `Cc1ccc2[nH]c(=O)c(-c3nc4cc(C)c(C)cc4[nH]3)cc2c1` the IC50 (HepG2 [1]) was > 100 µM, the IC50 (L02) was > 100 µM and the IC50 (SK-OV-3) was > 100 µM. For the same compound, the IC50 (NCI-H460) was > 100 µM and the IC50 (BEL-7404 tumor cell line [3]) was > 100 µM.

For `COc1ccc2[nH]c(=O)c(-c3nc4cc(F)ccc4[nH]3)cc2c1`, the IC50 (HepG2 [1]) was > 100 µM, the IC50 (L02) was > 100 µM and the IC50 (SK-OV-3) was > 100 µM. For the same compound, the IC50 (NCI-H460) was > 100 µM and the IC50 (BEL-7404 tumor cell line [3]) was > 100 µM.

For `Cc1ccc2[nH]c(=O)c(-c3nc4cc([N+](=O)[O-])ccc4[nH]3)cc2c1`, the IC50 (HepG2 [1]) was > 100 µM, the IC50 (L02) was > 100 µM and the IC50 (SK-OV-3) was > 100 µM. The IC50 (NCI-H460) was > 100 µM and the IC50 (BEL-7404 tumor cell line [3]) was > 100 µM.

For `COc1ccc2[nH]c(=O)c(-c3nc4cc(C)c(C)cc4[nH]3)cc2c1`, the IC50 (HepG2 [1]) was > 100 µM, the IC50 (L02) was > 100 µM and the IC50 (SK-OV-3) was > 100 µM. For the same compound, the IC50 (NCI-H460) was > 100 µM and the IC50 (BEL-7404 tumor cell line [3]) was > 100 µM.

In the case of `Cc1ccc2[nH]c(=O)c(-c3nc4cc(F)ccc4[nH]3)cc2c1`, the IC50 (HepG2 [1]) is reported as > 100 µM, the IC50 (L02) is reported as > 100 µM and the IC50 (SK-OV-3) is reported as > 100 µM. The IC50 (NCI-H460) was > 100 µM and the IC50 (BEL-7404 tumor cell line [3]) was > 100 µM.

For `O=c1[nH]cc(F)c(=O)[nH]1` [FLUOROURACIL], the inhibition in vivo at 25 mg/kg (BEL-7404 tumor cell line [4]) was 34.5%, the T/C (BEL-7404 tumor cell line [5]) was 56.1% and the IC50 (BEL-7404 tumor cell line [3]) was 40.2 µM.

In the case of `O=c1[nH]c2cc3c(cc2cc1-c1nc2cc(Br)ccc2[nH]1)OCO3`, the IC50 (HepG2 [1]) is reported as > 100 µM, the IC50 (L02) is reported as > 100 µM and the IC50 (SK-OV-3) is reported as > 100 µM. The IC50 (NCI-H460) was > 100 µM and the IC50 (BEL-7404 tumor cell line [3]) was > 100 µM.
